Results published in publication PMC3187937 (Biochemistry, 2011).
Values joined by “and” are separate entries in the source; they are usually repeats but may differ in a detail not shown here. Equal values may be shown once. Read-outs that look alike come from different tables or passages of the source.

What was measured:
[1] = target: T1, R. capsulatus wild-type cyt bc1 (Rhodobacter capsulatus, UniProt D5ANZ3); assay: Michaelis-Menten kinetics of DBH2:cyt c reductase, wild-type enzyme; type: biochemical; settings: DBH2 as substrate
T1 sequence (D5ANZ3 1-437): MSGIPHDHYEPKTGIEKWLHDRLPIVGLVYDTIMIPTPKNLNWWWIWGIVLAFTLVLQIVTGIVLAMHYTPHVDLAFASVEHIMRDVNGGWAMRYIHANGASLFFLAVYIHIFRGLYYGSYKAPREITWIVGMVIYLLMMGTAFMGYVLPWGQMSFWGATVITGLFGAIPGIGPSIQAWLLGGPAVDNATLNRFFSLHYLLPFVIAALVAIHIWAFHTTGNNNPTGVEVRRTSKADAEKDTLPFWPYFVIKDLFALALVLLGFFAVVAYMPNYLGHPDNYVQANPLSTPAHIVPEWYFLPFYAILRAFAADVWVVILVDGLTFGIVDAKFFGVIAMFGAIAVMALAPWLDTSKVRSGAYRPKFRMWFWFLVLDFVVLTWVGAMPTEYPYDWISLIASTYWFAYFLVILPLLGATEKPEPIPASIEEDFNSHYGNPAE
T1 sequence (D5ANZ2 1-191 partner): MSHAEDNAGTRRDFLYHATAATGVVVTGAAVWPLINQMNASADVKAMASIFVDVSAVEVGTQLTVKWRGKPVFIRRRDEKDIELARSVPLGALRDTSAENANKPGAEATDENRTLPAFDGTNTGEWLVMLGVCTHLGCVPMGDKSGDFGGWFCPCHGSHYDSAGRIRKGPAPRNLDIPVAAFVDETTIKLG
T1 sequence (D5ANZ4 22-279 partner): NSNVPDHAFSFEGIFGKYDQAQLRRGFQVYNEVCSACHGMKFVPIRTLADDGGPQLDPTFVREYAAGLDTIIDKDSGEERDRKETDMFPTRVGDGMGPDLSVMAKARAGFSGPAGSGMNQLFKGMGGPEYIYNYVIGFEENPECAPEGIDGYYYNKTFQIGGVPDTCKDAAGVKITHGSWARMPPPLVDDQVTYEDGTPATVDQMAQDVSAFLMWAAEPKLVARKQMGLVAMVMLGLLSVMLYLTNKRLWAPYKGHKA
Method in brief: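 Enzyme purified by DDM solubilisation of chromatophore membranes from respiratory-grown cells, then DEAE and Sephacryl S400 chromatography. Assay: 2.3 nM enzyme with 40 μM horse heart cyt c, 2 mM KCN and 0.1 g/L DDM in 50 mM sodium phosphate pH 7.4, stirred at 20 °C. DBH₂ in DMSO was varied from 0.5 to 40 μM. Initial cyt c reduction rate read at 550 nm over 1 min. Km and Vmax came from double-reciprocal plots and Michaelis-Menten fitting.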

[2] = target: R. capsulatus E295V mutant cyt bc1 (Rhodobacter capsulatus, UniProt D5ANZ3, E295V); assay: Michaelis-Menten kinetics of DBH2:cyt c reductase, E295V mutant enzyme; type: biochemical; settings: DBH2 as substrate
[3] = target: T2, hemes of R. capsulatus cyt bc1 (Rhodobacter capsulatus, UniProt D5ANZ3)
T2 sequence (D5ANZ3 1-437): T1 sequence (D5ANZ3 1-437)
T2 sequence (D5ANZ2 1-191 partner): T1 sequence (D5ANZ2 1-191 partner)
T2 sequence (D5ANZ4 22-279 partner): T1 sequence (D5ANZ4 22-279 partner)

E295V mutant cyt bc1 = E295V mutant cyt bc1 (Rhodobacter capsulatus, UniProt D5ANZ3, E295V); type: binding
chicken cyt bc1 = settings: avian; ref [25]; cited from earlier work
bovine cyt bc1 [4] = settings: cited from earlier work
[5] = target: T3, purified R. capsulatus wild-type cyt bc1 (Rhodobacter capsulatus, UniProt D5ANZ3); assay: Zn^2+ inhibition kinetics of DBH2:cyt c reductase activity, wild-type enzyme; type: biochemical; settings: 40 mM Tris-HCl buffer pH 7.5, single homogeneous inhibition site fit, free Zn^2+
T3 sequence (D5ANZ3 1-437): T1 sequence (D5ANZ3 1-437)
T3 sequence (D5ANZ2 1-191 partner): T1 sequence (D5ANZ2 1-191 partner)
T3 sequence (D5ANZ4 22-279 partner): T1 sequence (D5ANZ4 22-279 partner)

[6] = target: purified R. capsulatus cyt b E295V mutant cyt bc1 (Rhodobacter capsulatus, UniProt D5ANZ3, E295V); assay: Zn^2+ inhibition kinetics of DBH2:cyt c reductase activity, E295V mutant enzyme; type: biochemical
bovine cyt bc1 [7] = settings: cited from earlier work; remark: listed apart in the source
wild-type cyt bc1 = target: T4, wild-type cyt bc1 (Rhodobacter capsulatus, UniProt D5ANZ3); assay: Isothermal titration calorimetry of Zn^2+ binding, wild-type enzyme
T4 sequence (D5ANZ3 1-437): T1 sequence (D5ANZ3 1-437)
T4 sequence (D5ANZ2 1-191 partner): T1 sequence (D5ANZ2 1-191 partner)
T4 sequence (D5ANZ4 22-279 partner): T1 sequence (D5ANZ4 22-279 partner)

[8] = E295V, blind fit, two-site model

E295V mutant cyt bc1, sequence (D5ANZ3 whole entry E295V, one chain of several): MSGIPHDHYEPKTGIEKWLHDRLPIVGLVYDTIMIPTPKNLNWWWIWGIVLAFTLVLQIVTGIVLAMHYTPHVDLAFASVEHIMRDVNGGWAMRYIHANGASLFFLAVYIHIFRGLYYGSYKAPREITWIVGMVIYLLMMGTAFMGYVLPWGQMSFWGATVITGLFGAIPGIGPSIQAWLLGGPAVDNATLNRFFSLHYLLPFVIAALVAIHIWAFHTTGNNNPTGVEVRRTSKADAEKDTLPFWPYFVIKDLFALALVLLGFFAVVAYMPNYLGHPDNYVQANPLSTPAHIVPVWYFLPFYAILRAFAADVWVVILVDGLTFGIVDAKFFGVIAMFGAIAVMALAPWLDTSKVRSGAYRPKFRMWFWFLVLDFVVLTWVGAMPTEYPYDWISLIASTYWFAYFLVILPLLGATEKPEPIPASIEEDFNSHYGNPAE
R. capsulatus E295V mutant cyt bc1, sequence (D5ANZ3 whole entry E295V, one chain of several): as above
purified R. capsulatus cyt b E295V mutant cyt bc1, sequence (D5ANZ3 whole entry E295V, one chain of several): as above

## CCCCCCCCCCc1c(C)c(O)c(OC)c(OC)c1O [DBH2, Decylbenzohydroquinone]
[1]
  Kcat: 85.2 ± 13.1 s⁻¹
  Vmax: 42.4 µmol/min/mg and 42.4 ± 0.8 µmol/min/mg
[1]; purified enzyme
  Km: 4.9 ± 0.2 µM
[2]; steady-state
  Vmax of E295V relative to wild type (fold lower): 4 fold
[2]; E295V
  Kcat: 34.3 ± 4.5 s⁻¹
  Vmax: 10.6 ± 0.4 µmol/min/mg
[2]; E295V, purified enzyme
  Km: 3.1 ± 0.4 µM

## [Zn+2] [Zn^2+]
[3]; wild type, 200 μM Zn^2+, oxidative titration, pH 8.0
  effect on midpoint potentials of the b-type hemes: does not significantly affect
[3]; with Zn^2+ added, +500 mV vs SHE
  effect on oxidation rate: remained unaffected
[3]; with Zn^2+ added, −500 mV vs SHE, within 7 minutes without Zn^2+
  time to fully reduced samples after application of the reducing potential: 10 min
E295V mutant cyt bc1; [8]
  n1: 1.97 ± 0.08
  n2, low affinity binding sites per cyt bc1: 7.1 ± 0.3
  ΔH1: -9.9 ± 0.7 kcal/mol
  ΔH2: -2.6 ± 0.3 kcal/mol
E295V mutant cyt bc1; E295V, n1 = 1 fixed
  n2, number of low affinity sites: 9.1 ± 0.5
  ΔH1: -28 ± 4 kcal/mol
  ΔH2: -0.9 ± 0.5 kcal/mol
E295V mutant cyt bc1; read-out: KD1 (high affinity site), E295V, two-site model with n1 = 1 fixed
  Kd: 1 ± 0.36 µM
E295V mutant cyt bc1; read-out: KD2 (low affinity sites), E295V, n1 = 1 fixed
  Kd: 3.5 ± 1.6 µM
E295V mutant cyt bc1; read-out: KD2, E295V, blind fit, two-site model
  Kd: 5.81 ± 1.22 µM
E295V mutant cyt bc1; unitary stoichiometry assumed
  change of KD1 of high affinity site in E295V compared to wild type: increase by a factor of two
Chicken cyt bc1
  Ki: 3 µM
Bovine cyt bc1 [4]; pH 7.0, ref [39]
  Ki: 0.1 µM
Bovine cyt bc1 [4]; ref [39]
  Complete inhibition (Zn^2+ concentration): [Zn^2+] > 5 μM
[5]
  Ki: 0.9 µM
[6]; 40 mM Tris-HCl buffer pH 7.5, single site fit, free Zn^2+
  Ki: 2.6 µM
[6]; [Zn^2+] > 0.2 mM
  residual activity: 30%
Bovine cyt bc1 [7]; pH 7.0, first value of cell, ref [39]
  Kd: 0.1 µM
Bovine cyt bc1 [7]; read-out: KD (second value), second value of cell, ref [39]
  Kd: > 2 µM
wild-type cyt bc1; high affinity site
  ΔH1: -5.6 ± 0.2 kcal/mol
wild-type cyt bc1; lower affinity sites
  ΔH2: -1.4 ± 0.2 kcal/mol
wild-type cyt bc1; read-out: KD1 (high affinity site), two-site model
  Kd: 0.5 ± 0.07 µM
wild-type cyt bc1; read-out: KD2 (lower affinity sites), two-site model
  Kd: 6.8 ± 0.9 µM
wild-type cyt bc1; read-out: KD (high affinity site), two-site model
  Kd: 0.5 µM
wild-type cyt bc1; read-out: KD (lower affinity sites), two-site model
  Kd: 6.8 µM
wild-type cyt bc1; sites per protein complex
  n1, stoichiometry of high affinity site: 1.13 ± 0.03
  n2, number of lower affinity binding sites: 3.7 ± 0.2
